Assays:
Format in all cases: organism-based
Settings in all cases: in vivo, other, 336 h
[1] = tested on: Glycine max; assay: Genotoxicity in Glycine max (soybean) exposed to compound through spray 4 times over 2 weeks assessed as relative adduct level A3 measured per 10^9 nucleotides using HX-dG internal standard using [32P]labeling based autoradiography relative to untreated control
Outline: (§1)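 Plants (2–6 weeks grown), groups of 2–4, sprayed 4 times over 2 weeks with formulations diluted per label (chlorothalonil 1:256, carbaryl 1:64 in water); controls water-sprayed. DNA from 1 g leaf via DNeasy Maxi kit. 10 µg DNA digested with micrococcal nuclease/spleen phosphodiesterase (4 h, 37 °C), NP1-enriched (45 min, 37 °C), labelled with [γ-32P]ATP/T4 kinase (45 min, 37 °C).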

[2] = tested on: Glycine max; assay: Genotoxicity in Glycine max (soybean) exposed to compound through spray 4 times over 2 weeks assessed as relative adduct level A3 measured per 10^9 nucleotides using [32P]labeling based autoradiography relative to untreated control; outline: as §1
[3] = tested on: Glycine max; assay: Genotoxicity in Glycine max (soybean) exposed to compound through spray 4 times over 2 weeks assessed as relative adduct level A2 measured per 10^9 nucleotides using [32P]labeling based autoradiography relative to untreated control; outline: as §1
[4] = tested on: Glycine max; assay: Genotoxicity in Glycine max (soybean) exposed to compound through spray 4 times over 2 weeks assessed as relative adduct level A1 measured per 10^9 nucleotides using [32P]labeling based autoradiography relative to untreated control; outline: as §1
[5] = tested on: Glycine max; assay: Genotoxicity in Glycine max (soybean) exposed to compound through spray 4 times over 2 weeks assessed as HNE-dG adducts using [32P]labeling based autoradiography (reference value: 34 cpm); outline: as §1
[6] = tested on: Glycine max; assay: Genotoxicity in Glycine max (soybean) exposed to compound through spray 4 times over 2 weeks assessed as relative adduct level A2 measured per 10^9 nucleotides using HX-dG internal standard using [32P]labeling based autoradiography relative to untreated control; outline: as §1
[7] = tested on: Glycine max; assay: Genotoxicity in Glycine max (soybean) exposed to compound through spray 4 times over 2 weeks assessed as relative adduct level A1 measured per 10^9 nucleotides using HX-dG internal standard using [32P]labeling based autoradiography relative to untreated control; outline: as §1
[8] = tested on: Glycine max; assay: Genotoxicity in Glycine max (soybean) exposed to compound through spray 4 times over 2 weeks assessed as HX-dG adducts using [32P]labeling based autoradiography; outline: as §1
[9] = tested on: Glycine max; assay: Genotoxicity in Glycine max (soybean) exposed to compound through spray 4 times over 2 weeks assessed as HNE-dG adducts measured per 10^9 nucleotides using [32P]labeling based autoradiography (reference value: 2 no unit); outline: as §1
[10] = tested on: Glycine max; assay: Genotoxicity in Glycine max (soybean) exposed to compound through spray 4 times over 2 weeks assessed as HX-dG adducts measured per 10^9 nucleotides using [32P]labeling based autoradiography; outline: as §1
[11] = tested on: Glycine max; assay: Genotoxicity in Glycine max (soybean) exposed to compound through spray 4 times over 2 weeks assessed as relative adduct level A5 measured per 10^9 nucleotides using HX-dG internal standard using [32P]labeling based autoradiography relative to untreated control; outline: as §1
[12] = tested on: Glycine max; assay: Genotoxicity in Glycine max (soybean) exposed to compound through spray 4 times over 2 weeks assessed as relative adduct level A4 measured per 10^9 nucleotides using HX-dG internal standard using [32P]labeling based autoradiography relative to untreated control; outline: as §1
[13] = tested on: Glycine max; assay: Genotoxicity in Glycine max (soybean) exposed to compound through spray 4 times over 2 weeks assessed as relative adduct level A5 measured per 10^9 nucleotides using [32P]labeling based autoradiography relative to untreated control; outline: as §1
[14] = tested on: Glycine max; assay: Genotoxicity in Glycine max (soybean) exposed to compound through spray 4 times over 2 weeks assessed as relative adduct level A4 measured per 10^9 nucleotides using [32P]labeling based autoradiography relative to untreated control; outline: as §1

Structure (SMILES)	Activity [1] [cpm]	Activity [2]	Activity [3]	Activity [4]	Activity [5] [cpm]	Activity [6] [cpm]	Activity [7] [cpm]	Activity [8] [cpm]	Activity [9]	Activity [10]	Activity [11] [cpm]	Activity [12] [cpm]	Activity [13]	Activity [14]
CC(C)[C@H](C(=O)O[C@H](C#N)c1cccc(Oc2ccccc2)c1)c1ccc(Cl)cc1	7857	154	49	26	3062	2477	1344	8264	60	215				
CNC(=O)Oc1cccc2ccccc12 [CARBARIL]	809	16	11	11	2956	571	569	6310	58	164	2767	773	54	15
